Test results: ChEMBL document CHEMBL1132860 (Bioorg Med Chem Lett, 2000)

Experiments:
[1] = target: T1, Alpha-1A adrenergic receptor (Homo sapiens, UniProt P35348); test: Binding affinity at human Alpha-1A adrenergic receptor in CHO cells uby [3H]prazosin (0.25 nM) displacement.; assay type: cell-based
T1 sequence (P35348 whole entry): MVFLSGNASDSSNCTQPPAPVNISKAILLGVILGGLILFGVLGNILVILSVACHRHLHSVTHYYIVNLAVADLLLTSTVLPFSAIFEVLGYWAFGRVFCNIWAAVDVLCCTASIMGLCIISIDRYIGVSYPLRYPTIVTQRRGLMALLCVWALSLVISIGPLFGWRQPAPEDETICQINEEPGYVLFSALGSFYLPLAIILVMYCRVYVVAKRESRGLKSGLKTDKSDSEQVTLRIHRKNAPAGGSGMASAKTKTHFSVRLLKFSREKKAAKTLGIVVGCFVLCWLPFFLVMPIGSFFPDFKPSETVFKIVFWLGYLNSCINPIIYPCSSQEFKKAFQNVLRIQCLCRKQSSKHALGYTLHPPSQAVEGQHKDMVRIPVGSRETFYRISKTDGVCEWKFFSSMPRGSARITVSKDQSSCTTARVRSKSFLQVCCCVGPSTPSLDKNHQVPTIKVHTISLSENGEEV

[2] = system: Rattus norvegicus; test: Inhibition of Xylazine (15 mg/kg i.v.) induced loss of righting reflex in rats following i.v. administration.; assay type: functional; set-up: unit not given here
[3] = system: Rattus norvegicus; test: Inhibition of clonidine (0.04 mg/kg) induced anti diarrhoeal effects in rats following s.c. administration.; assay type: functional; set-up: unit not given here
[4] = target: T2, Alpha-2B adrenergic receptor (Homo sapiens, UniProt P18089); test: Binding affinity at human Alpha-2B adrenergic receptor in CHO cells by [3H]rauwolscine (1 nM) displacement.; assay type: cell-based
T2 sequence (P18089 whole entry): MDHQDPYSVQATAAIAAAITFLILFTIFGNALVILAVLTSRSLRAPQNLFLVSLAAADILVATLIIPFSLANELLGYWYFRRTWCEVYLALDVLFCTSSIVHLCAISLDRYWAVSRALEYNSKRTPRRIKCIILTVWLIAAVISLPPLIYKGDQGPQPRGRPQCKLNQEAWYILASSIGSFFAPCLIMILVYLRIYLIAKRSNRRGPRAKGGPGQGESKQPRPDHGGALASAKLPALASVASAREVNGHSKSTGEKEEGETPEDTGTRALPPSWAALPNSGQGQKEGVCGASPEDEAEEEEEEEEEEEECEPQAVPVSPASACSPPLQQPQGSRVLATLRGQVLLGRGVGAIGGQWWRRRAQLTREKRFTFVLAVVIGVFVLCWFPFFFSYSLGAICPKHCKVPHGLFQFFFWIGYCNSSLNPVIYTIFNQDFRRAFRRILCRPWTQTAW

[5] = target: T3, Alpha-2C adrenergic receptor (Homo sapiens, UniProt P18825); test: biochemical; assay type: cell-based, CHO
T3 sequence (P18825 whole entry): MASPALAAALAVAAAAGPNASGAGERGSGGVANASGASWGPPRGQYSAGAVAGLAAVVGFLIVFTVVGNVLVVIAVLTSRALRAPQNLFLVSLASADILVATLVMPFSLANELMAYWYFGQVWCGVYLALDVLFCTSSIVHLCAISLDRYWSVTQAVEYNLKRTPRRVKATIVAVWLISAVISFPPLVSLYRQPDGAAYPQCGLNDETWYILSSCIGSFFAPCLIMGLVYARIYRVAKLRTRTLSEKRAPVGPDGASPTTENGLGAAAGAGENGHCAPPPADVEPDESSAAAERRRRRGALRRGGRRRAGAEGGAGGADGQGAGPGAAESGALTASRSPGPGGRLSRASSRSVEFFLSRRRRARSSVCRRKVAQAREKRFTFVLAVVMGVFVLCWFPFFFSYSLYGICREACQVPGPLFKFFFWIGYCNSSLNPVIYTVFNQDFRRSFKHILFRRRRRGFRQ

[6] = target: T4, Alpha-2A adrenergic receptor (Homo sapiens, UniProt P08913); test: Binding affinity at human Alpha-2A adrenergic receptor in CHO cells by [3H]rauwolscine (1 nM) displacement.; assay type: cell-based
T4 sequence (P08913 whole entry): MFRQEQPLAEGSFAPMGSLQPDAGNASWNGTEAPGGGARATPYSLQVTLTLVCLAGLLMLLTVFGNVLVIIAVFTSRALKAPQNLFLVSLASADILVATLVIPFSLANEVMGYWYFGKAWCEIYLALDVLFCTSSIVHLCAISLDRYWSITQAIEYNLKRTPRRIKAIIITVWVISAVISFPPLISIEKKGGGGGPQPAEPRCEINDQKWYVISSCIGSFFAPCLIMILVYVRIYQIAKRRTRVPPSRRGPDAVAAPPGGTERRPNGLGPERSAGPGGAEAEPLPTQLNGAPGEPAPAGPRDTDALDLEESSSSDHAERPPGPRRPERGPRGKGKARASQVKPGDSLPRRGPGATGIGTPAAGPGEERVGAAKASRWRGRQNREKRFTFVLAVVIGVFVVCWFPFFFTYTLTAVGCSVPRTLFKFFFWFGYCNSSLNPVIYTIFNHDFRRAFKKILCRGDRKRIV
In short: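 Membranes from CHO cells stably expressing the human receptor, with 1 nM [3H]rauwolscine as radioligand. Nonspecific binding was defined with 1 μM oxymethazoline. Compounds were tested over 10^-5 to 10^-11. Inhibition curves were fitted as sigmoids by non-linear regression using polynomials, and pIC50 (−log IC50) was read from the curves.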

Row | SMILES | IC50 [1] [nM] | Activity [2] | Activity [3] | IC50 [4] [nM] | IC50 [5] [nM] | IC50 [6] [nM]
1 | COc1cc2nc(C)c(CCN3CCc4oc5ccccc5c4C3)c(=O)n2cc1OC | 5250 | >10 | >0.63 | 195 | 57.5 | 3.55
2 | Cc1nc2c(Cl)cc(C(F)(F)F)cn2c(=O)c1CCN1CCc2oc3ccccc3c2C1 | 5890 |  |  | 1.95 |  | 1.17
3 | Cc1cc(C)n2c(=O)c(CCN3CCc4oc5ccccc5c4C3)c(C)nc2c1 | 240 | >10 | >2.5 | 2.63 | 0.851 | 0.339
4 | Cc1ccc2nc(C)c(CCN3CCc4oc5ccccc5c4C3)c(=O)n2c1 | 288 | 0.16 | 0.63 | 1.55 | 1.29 | 0.347
5 | O=c1c(CCN2CCc3oc4ccccc4c3C2)c(Cc2ccccc2)nc2ccccn12 | 204 | >10 | >2.5 | 4.17 | 2.69 | 2.19
6 | COc1cccn2c(=O)c(CCN3CCc4oc5ccccc5c4C3)c(C)nc12 | 115 | 0.63 | 0.63 | 2.04 | 0.708 | 0.295
7 | Cc1nc2ccc(I)cn2c(=O)c1CCN1CCc2oc3ccccc3c2C1 | 479 | 10 | >2.5 | 2.09 | 0.617 | 0.24
8 | Cc1nc2c(O)cccn2c(=O)c1CCN1CCc2oc3ccccc3c2C1 | 245 | 5 | 2.5 | 1.74 | 1.62 | 0.692
9 | Cc1nc2cccc(C)n2c(=O)c1CCN1CCc2oc3ccccc3c2C1 | 398 | 0.63 | 2.5 | 1.48 | 1.07 | 0.288
10 | Cc1nc2c(Cl)cc(Cl)cn2c(=O)c1CCN1CCc2oc3ccccc3c2C1 | 2570 | >10 | >2.5 |  |  | 0.589
11 | Cc1nc2ccccn2c(=O)c1CCN1CCc2oc3c(Cl)cccc3c2C1 | 282 | 2.5 | 0.63 | 4.37 | 2.24 | 0.891
12 | Cc1nc2ccccn2c(=O)c1CCN1CCc2sc3ccccc3c2C1 | 214 | 2.5 | 10 | 11.5 | 14.1 | 1.74
13 | Cc1nc2ccc(Br)cn2c(=O)c1CCN1CCc2oc3ccccc3c2C1 | 891 | 0.16 | 2.5 | 1.35 | 0.692 | 0.355
14 | Cc1nc2ccccn2c(=O)c1CCN1CCc2oc3ccc(Cl)cc3c2C1 |  | 10 | >2.5 | 79.4 | 27.5 | 3.89
15 | Cc1nc2ccccn2c(=O)c1CCCN1CCc2oc3ccccc3c2C1 | 813 | >10 | >2.5 | 10.7 | 6.61 | 10.2
16 | Cc1ccn2c(=O)c(CCN3CCc4oc5ccccc5c4C3)c(C)nc2c1 | 112 | 0.63 | 2.5 | 2.57 | 1.2 | 0.447
17 | Cc1nc2c(C)cccn2c(=O)c1CCN1CCc2oc3ccccc3c2C1 | 692 | 10 | 2.5 | 2.14 | 1.32 | 0.603
18 | Cc1nc2ccc(Cl)cn2c(=O)c1CCN1CCc2oc3ccccc3c2C1 | 724 | 0.04 | 0.63 | 0.955 | 0.724 | 0.214
19 | c1ccc2c(c1)OCC(C1=NCCN1)O2 (stereo not drawn) [IDAZOXAN] |  | 0.63 | 0.63 |  |  | 
20 | Cc1nc2ccccn2c(=O)c1CCN1CCc2oc3ccccc3c2C1 [LUSAPERIDONE] | 347 | 0.04 | 0.31 | 2.57 | 1.7 | 0.55
21 | CN1CCN2c3ncccc3Cc3ccccc3C2C1 (stereo not drawn) [MIRTAZAPINE] |  | 2.5 | >10 |  | 200 | 
